# Publication PMC5604227 (Biochemistry, 2016)
# Where “and” joins values, the source holds several entries; their conditions need not be identical. Identical values can stand only once.
# What was measured:
# wild-type TSase [1] = molecular target: T1, wild-type TSase (Escherichia coli, UniProt P0A884); set-up: species or system E. coli
# In short: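 1H-13C HSQC of wild-type TSase with dUMP bound, U-[2H,13C,15N] ILV-methyl labelled (Ile δ1 only; Leu/Val one methyl protonated). Fraction of the covalently bound state taken from the relative intensities of its assigned resonances. Forward covalent-bond formation rate calculated from that fraction and a prior literature bond-breakage rate (H5 solvent exchange, 0.01 min−1, similar pH and temperature).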
# [2] = tested on: TSase (wild-type and C146S); set-up: species or system E. coli
# C146S TSase [3] = molecular target: T2, C146S TSase (Escherichia coli, UniProt P0A884, C146S); experiment: ITC of dUMP binding to C146S TSase; set-up: species or system E. coli
# T2 sequence (P0A884 whole entry C146S): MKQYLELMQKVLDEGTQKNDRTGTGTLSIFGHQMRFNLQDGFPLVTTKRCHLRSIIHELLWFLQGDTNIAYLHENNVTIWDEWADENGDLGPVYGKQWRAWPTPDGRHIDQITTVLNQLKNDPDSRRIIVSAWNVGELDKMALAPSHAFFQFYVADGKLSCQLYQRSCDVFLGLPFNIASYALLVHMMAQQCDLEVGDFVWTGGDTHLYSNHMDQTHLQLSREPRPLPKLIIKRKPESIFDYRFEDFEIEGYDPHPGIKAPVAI
# wild-type TSase [4] = molecular target: T1, wild-type TSase; conditions: ITC; cited from earlier work
# C146S TSase [5] = molecular target: T2, C146S TSase; conditions: cited from earlier work
# C146S-dUMP complex = C146S-dUMP complex (Escherichia coli, UniProt P0A884, C146S); assay type: binding, E. coli; conditions: 5 °C
# Chain of C146S-dUMP complex (P0A884 whole entry C146S, one chain of several): as the sequence (P0A884 whole entry C146S) above
# [6] = C146S relative to wild-type, 25 °C
# T1 sequence (P0A884 whole entry): as the sequence (P0A884 whole entry C146S) above, with S146C counted along it
smiles,measurement,setting,value
O=c1[nH]c(=O)n([C@H]2C[C@H](O)[C@@H](COP(=O)(O)O)O2)cc1F [5F-dUMP],population of the minor (covalent) state relative to dUMP complex,wild-type TSase [1]; wild-type TSase complex,significantly increased
O=c1ccn([C@H]2C[C@H](O)[C@@H](COP(=O)(O)O)O2)c(=O)[nH]1 [dUMP],total TΔΔS°conf associated with binding both dUMP molecules,"[2]; scaled to probes in the dimer, C146S vs wild-type",-2.08 ± 0.18 kcal/mol
same,ΔS°conf opposing binding of each dUMP molecule,[2]; wild-type TSase,~1 kcal/mol
same,fold weaker dUMP binding,C146S TSase [3]; [6],18 fold and 20 fold
same,ΔΔG°bind penalty for formation of the dUMP complex,C146S TSase [3]; [6],1.7 kcal/mol
same,change in TΔS° per binding event,C146S TSase [3]; C146S vs wild-type,~1 kcal/mol
same,sum of calorimetric TΔΔS° values for both binding events,C146S TSase [3]; C146S vs wild-type,-1.7 kcal/mol
same,change in protonation state on binding (loss of proton per binding event),wild-type TSase [4],less than 0.1 proton
same,fold weaker KD of C146S for dUMP than wild-type,C146S TSase [5],~2 fold
same,fraction of covalently bound state,"wild-type TSase [1]; wild-type dUMP complex, from resonance intensities",19% and ~20%
Cc1nc2ccc(CN(C)c3ccc(C(=O)N[C@@H](CCC(=O)O)C(=O)O)s3)cc2c(=O)[nH]1 [Raltitrexed],cooperativity ρ,C146S-dUMP complex,1.3 ± 0.3
